Laboratory results taken from ChEMBL document CHEMBL3864141, “Cyclic non-opioid dynorphin A analogues for the bradykinin receptors” (Bioorg Med Chem Lett, 2016).
Positions of bridges follow the written chain, without caps; N, C: chain ends. Non-standard residues stand in square brackets, D forms with d. Residues, ends and D or L forms follow the SMILES beside them. Nle = CCCC[C@H](N)C(=O)O

Assays:
[1] = Half life in rat plasma by RP-HPLC method; format: ADME, cell-free
In short: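 Peptide incubated in rat plasma at 37 °C and sampled at 1, 2, 4 and 8 h. Quenched samples were analysed by RP-HPLC. Half-life was calculated as t1/2 = 0.693/b, where b is the slope of the linear fit.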

[2] = Displacement of [3H]BK from bradykinin receptor in rat brain membranes at pH 6.8 after 2 hrs by liquid scintillation counting method; format: cell membranes, Membrane
In short: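 Competitive binding of [3H]BK to rat brain membranes at pH 6.8. Non-specific binding was defined with 10 μM kallidin. IC50 values were obtained by nonlinear least-squares regression of data from at least two independent experiments run in duplicate, and were also reported as logarithmic values.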

[3] = Displacement of [3H]DALKD from bradykinin receptor in rat brain membranes at pH 6.8 after 2 hrs by liquid scintillation counting method; format: cell membranes, Membrane

Row | half-life [1] [h] | IC50 [2] [nM] | pIC50 [2] | IC50 [3] [nM] | pIC50 [3] | Compound
1 | 5.5 | 191 | 6.72 | – | – | CC[C@H](C)[C@@H]1NC(=O)[C@H](CCCNC(=N)N)NC(=O)[C@H](CC(C)C)NC(=O)[C@H](Cc2ccccc2)NC(=O)CC[C@@H](C(=O)N[C@@H](CCCCN)C(=O)O)NC(=O)[C@H](CCCNC(=N)N)NC1=O (FLRIREK-OH; lactam N-6)
2 | – | – | – | 78 | 7.11 | CCCC[C@H](NC(=O)[C@H](CCCCN)NC(=O)[C@@H]1CCCN1C(=O)[C@H](CCCCN)NC(=O)[C@@H](N)CCCC)C(=O)N[C@@H](CCCCN)C(=O)O (H-[Nle]KPK[Nle]K-OH)
3 | – | 302 | 6.52 | – | – | CC[C@H](C)[C@@H]1NC(=O)[C@H](CCCNC(=N)N)NC(=O)[C@H](CC(C)C)NC(=O)[C@H](CCCCN)NC(=O)CC[C@@H](C(=O)N[C@@H](CCCCN)C(=O)O)NC(=O)[C@H](CCCNC(=N)N)NC1=O (KLRIREK-OH; lactam N-6)
4 | – | 1510 | 5.82 | – | – | CC[C@H](C)[C@@H]1NC(=O)[C@H](CCCNC(=N)N)NC(=O)[C@H](CC(C)C)NC(=O)CC[C@@H](C(=O)N[C@@H](CCCCN)C(=O)O)NC(=O)[C@H](CCCNC(=N)N)NC1=O (LRIREK-OH; lactam N-5)
